Activity calls are given as the source filed them. The rule behind the calls is not given here.
Legend:
Felis catus [1] = assay: Reduction of mean blood pressure in cat at 0.2 to 3 mg/kg, iv; format: functional, organism-based
Procedure, shortened: (§1)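 Adult cats of either sex were anesthetized with α-chloralose 80 mg/kg plus sodium pentobarbitone 6 mg/kg ip, and nearly all were bilaterally vagotomized. Drugs were given iv via a femoral or brachial vein in acid-0.9% saline (pH 4.5). The sciatic nerve was stimulated to evoke soleus contractions, with maximal twitches at 0.1 Hz. Responses were recorded continuously.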

Felis catus [2] = assay: Reduction of heart rate in cat at 0.2 to 3 mg/kg, iv; format: functional, organism-based; procedure, shortened: as §1
Felis catus [3] = assay: Reduction of mean blood pressure in cat at 0.2 to 3 mg/kg, iv in presence of atropine; format: functional, organism-based
Procedure, shortened: (§2)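 Cats were anesthetized with α-chloralose 80 mg/kg plus pentobarbitone 6 mg/kg ip and vagotomized. Drugs were given iv in acid saline pH 4.5. Heart rate and blood pressure responses were recorded before and after atropine 1 mg/kg.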

Felis catus [4] = assay: Reduction of heart rate in cat at 0.2 to 3 mg/kg, iv in presence of atropine; format: functional, organism-based; procedure, shortened: as §2
Felis catus [5] = assay: Reduction of mean blood pressure in atropinized-cat at 0.2 to 3 mg/kg, iv in presence of phentolamine; format: functional, organism-based
Procedure, shortened: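 In atropinized cats (atropine 1 mg/kg) under chloralose–pentobarbitone anesthesia, drugs in acid saline pH 4.5 were given iv. Mean blood pressure responses were recorded with phentolamine 2 mg/kg.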

Felis catus [6] = assay: Reduction of twitch tension in soleus muscle of electrically stimulated cat at 0.2 to 3 mg/kg, iv; format: functional, organism-based; procedure, shortened: as §1
Felis catus [7] = assay: Reduction of fused incomplete tetanic contraction in soleus muscle of electrically stimulated cat at 0.2 to 3 mg/kg, iv in presence of antagonist propranalol; format: functional, organism-based
Procedure, shortened: (§3)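 In chloralose–pentobarbitone anesthetized cats, the sciatic nerve was stimulated to evoke soleus contractions. Drugs were given iv in acid saline pH 4.5, and responses were recorded after propranolol 0.4 mg/kg.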

Felis catus [8] = assay: Reduction of fused incomplete tetanic contraction in soleus muscle of electrically stimulated cat at 0.2 to 3 mg/kg, iv; format: functional, organism-based; procedure, shortened: as §1
Felis catus [9] = assay: Reduction of twitch tension in soleus muscle of electrically stimulated cat at 0.2 to 3 mg/kg, iv in presence of antagonist propranolol; format: functional, organism-based; procedure, shortened: as §3
Gallus gallus [10] = species on record: Gallus gallus; assay: Agonist activity at cholinergic receptor in chicken biventer cervicis nerve muscle assessed as blockade of twitch accompanied with contracture at 10 to 200 ug/ml
Gallus gallus [11] = species on record: Gallus gallus; assay: Agonist activity at cholinergic receptor in chicken biventer cervicis nerve muscle assessed as blockade of twitch response at 10 to 200 ug/ml in presence of choline
Gallus gallus [12] = species on record: Gallus gallus; assay: Agonist activity at cholinergic receptor in chicken biventer cervicis nerve muscle assessed as blockade of twitch response at 10 to 200 ug/ml in presence of caffeine
Cavia porcellus [13] = species on record: Cavia porcellus; assay: Agonist activity at muscarinic acetylcholine receptor in guinea pig ileum smooth muscle assessed as contraction; format: tissue-based
Procedure, shortened: (§4)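 Guinea pig ileum segments were kept in Tyrode solution at 32 °C and bubbled with air. Isotonic contractions to cholinergic agonists were recorded, and log concentration–effect curves were built. Points are means of at least four experiments.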

[14] = target: T1, Acetylcholinesterase (Gallus gallus) (UniProt P36196); assay: Inhibition of acetylcholine esterase in chicken biventer cervicis muscle assessed as rate of acetylcholine hydrolysis at 1.3 X 10^-3 M by Ellman's method; conditions: Muscle tissue
T1 sequence (whole entry): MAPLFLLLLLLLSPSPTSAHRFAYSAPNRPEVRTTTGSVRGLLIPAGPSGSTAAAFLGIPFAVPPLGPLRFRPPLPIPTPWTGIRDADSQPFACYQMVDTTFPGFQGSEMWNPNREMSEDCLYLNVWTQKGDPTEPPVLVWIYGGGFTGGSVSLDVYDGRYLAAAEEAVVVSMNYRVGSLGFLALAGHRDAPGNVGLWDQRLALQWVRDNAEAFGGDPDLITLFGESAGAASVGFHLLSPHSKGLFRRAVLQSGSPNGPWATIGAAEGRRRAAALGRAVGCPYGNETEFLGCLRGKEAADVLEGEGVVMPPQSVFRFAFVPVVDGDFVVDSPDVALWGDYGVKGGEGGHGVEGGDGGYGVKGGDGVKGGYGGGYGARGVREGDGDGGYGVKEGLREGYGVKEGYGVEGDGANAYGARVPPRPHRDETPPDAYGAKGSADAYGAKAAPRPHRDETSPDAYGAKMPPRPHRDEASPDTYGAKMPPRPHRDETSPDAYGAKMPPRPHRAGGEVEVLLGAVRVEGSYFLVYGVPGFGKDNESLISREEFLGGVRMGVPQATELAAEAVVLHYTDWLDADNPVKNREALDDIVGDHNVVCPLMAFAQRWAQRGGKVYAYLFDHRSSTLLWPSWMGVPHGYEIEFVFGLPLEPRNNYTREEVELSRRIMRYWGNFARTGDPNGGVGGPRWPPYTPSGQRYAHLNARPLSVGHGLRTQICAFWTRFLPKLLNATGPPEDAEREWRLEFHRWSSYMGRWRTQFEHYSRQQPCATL
Procedure, shortened: (§5)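 Chick biventer cervicis muscle homogenates were assayed for cholinesterase with acetylthiocholine as substrate by Ellman's colorimetric method as modified by Gandiha et al. Absorbance change was read at 412 nm. Hydrolysis rates (µmol min^-1 g^-1) were compared with and without drug.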

Gallus gallus [15] = species on record: Gallus gallus; assay: Agonist activity at cholinergic receptor in chicken biventer cervicis nerve muscle assessed as blockade of twitch response at 10 to 200 ug/ml in presence of physostigmine
Gallus gallus [16] = species on record: Gallus gallus; assay: Agonist activity at cholinergic receptor in chicken biventer cervicis nerve muscle assessed as blockade of twitch response at 10 to 200 ug/ml in presence of tetanus
Acetylcholinesterase = target: T2, Acetylcholinesterase (Gallus gallus, UniProt P36196); assay: Inhibition of acetylcholine esterase in chicken biventer cervicis muscle assessed as rate of acetylcholine hydrolysis by Ellman's method; parameters: species or system Muscle tissue; conditions: read-out: I50; procedure, shortened: as §5
T2 sequence (P36196 whole entry): T1 sequence (whole entry)

Felis catus [17] = assay: Induction of fasiculated twitches in skeletal muscle of electrically stimulated cat at 0.2 to 3 mg/kg, iv relative to control; format: organism-based, Muscle tissue; parameters: dose 0.2-3 mg/kg, route intravenous; conditions: in vivo; procedure, shortened: as §1
Gallus gallus [18] = species on record: Gallus gallus; assay: (§6) Agonist activity at cholinergic receptor in chicken biventer cervicis nerve muscle assessed as twitch augmentation accompanied with contracture at 1 to 10 ug/ml
Gallus gallus [19] = species on record: Gallus gallus; assay: Agonist activity at cholinergic receptor isolated from chicken biventer cervicis nerve muscle assessed as >10 ug/ml
Gallus gallus [20] = species on record: Gallus gallus; assay: Agonist activity at cholinergic receptor isolated from chicken biventer cervicis nerve muscle assessed as >10 ug/ml measured after compound washout
Cavia porcellus [21] = species on record: Cavia porcellus; assay: Agonist activity at muscarinic acetylcholine receptor in guinea pig ileum smooth muscle assessed as contraction measured after compound washout; format: tissue-based; procedure, shortened: as §4
Cavia porcellus [22] = species on record: Cavia porcellus; assay: Agonist activity at muscarinic acetylcholine receptor in guinea pig ileum smooth muscle assessed as contraction in presence of atropine; format: tissue-based
Procedure, shortened: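 Guinea pig ileum was kept in Tyrode solution at 32 °C and aerated. Isotonic contractions were recorded, and concentration–effect curves were repeated after atropine 1×10^-8 M. Points are means of at least four experiments.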

Cavia porcellus [23] = species on record: Cavia porcellus; assay: Agonist activity at muscarinic acetylcholine receptor in guinea pig ileum smooth muscle assessed as contraction in presence of hexamethonium; format: tissue-based; procedure, shortened: as §4
Gallus gallus [24] = species on record: Gallus gallus; assay: as §6; remark: listed apart in the source
Gallus gallus [25] = species on record: Gallus gallus; assay: Agonist activity at cholinergic receptor in chicken biventer cervicis nerve muscle assessed as twitch blockade at 1 to 10 ug/ml
[26] = target: T1, Acetylcholinesterase (Gallus gallus); assay: Inhibition of acetylcholine esterase in chicken biventer cervicis muscle assessed as rate of acetylcholine hydrolysis at 37 uM by Ellman's method; conditions: Muscle tissue; procedure, shortened: as §5

## CC1NCCc2cc(O)c(O)cc21 (stereo unspecified)
Felis catus [1]
  Activity: Dose-dependent effect
Felis catus [2]
  Activity: Active
Felis catus [3]
  Activity: inactive
Felis catus [4]
  Activity: inactive
Felis catus [5]
  Activity: inactive
Felis catus [6]
  Activity: Active
Felis catus [7]
  Activity: inactive
Felis catus [8]
  Activity: Active
Felis catus [9]
  Activity: inactive
Gallus gallus [10]
  Activity: Active
Gallus gallus [11]
  Activity: Active
Gallus gallus [12]
  Activity: Active
Cavia porcellus [13]
  Activity: inactive
[14]
  Activity: 7.48 µmol/min/g
Gallus gallus [15]
  Activity: Active
Gallus gallus [16]
  Activity: Active

## CNC(=O)Oc1ccc2c(c1)[C@]1(C)CCN(C)[C@@H]1N2C [PHYSOSTIGMINE]
Acetylcholinesterase
  IC50: 0.02 µM

## Br.CC1(C)NCCc2cc(O)c(O)cc21
Felis catus [1]
  Activity: Dose-dependent effect
Felis catus [3]
  Activity: inactive
Felis catus [5]
  Activity: inactive
Felis catus [17]
  Activity: <= 100%
Gallus gallus [18]
  Activity: Active
Gallus gallus [19]
  Activity: Active
Gallus gallus [20]
  Activity: inactive
Cavia porcellus [13]
  Activity: Active
Cavia porcellus [21]
  Activity: inactive
Cavia porcellus [22]
  Activity: inactive
Cavia porcellus [23]
  Activity: Active
Acetylcholinesterase
  IC50: 37 µM
Gallus gallus [24]
  Activity: Active
Gallus gallus [25]
  Activity: inactive
[26]
  Activity: 3.55 µmol/min/g

## C[N+](C)(C)CCOC(N)=O
Gallus gallus [19]
  Activity: Active
Cavia porcellus [13]
  Activity: Active
Cavia porcellus [21]
  Activity: inactive
Cavia porcellus [22]
  Activity: inactive
